Series [1] in a line: Stabilization of 5'-FAM/3'-TAMRA labeled c-myc promoter i-motif DNA FPy33T (unknown origin) assessed as change in melting temperature at 5 uM by FRET assay (reference value: 53.2 degreeC). Put shortly: (§1)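 FRET melting of dual FAM/TAMRA-labelled FPy33T annealed in 1× BPES (30 mM potassium phosphate, 1 mM EDTA, 100 mM KCl), pH 5.5. Final 0.2 µM DNA with or without ligand. Excitation 470 nm, emission 530 nm, read every 1 °C over 37–99 °C. ΔTm taken against DNA alone.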

Series [2] can be described thus: Stabilization of 5'-FAM/3'-TAMRA labeled hairpin DNA F10T (unknown origin) assessed as change in melting temperature at 5 uM by FRET assay.
Series [3] has as its system Quadruplex DNA. As to the kind of experiment: Stabilization of 5'-FAM/3'-TAMRA labeled c-myc promoter G-quadruplex DNA FPu22T (unknown origin) assessed as change in melting temperature at 5 uM by FRET assay (reference value: 66.5 degreeC). The format is nucleic-acid assay. An outline of the steps: (§2)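 FRET melting of dual FAM/TAMRA-labelled FPu22T annealed in 10 mM Tris-HCl pH 7.4 with KCl. Final 0.2 µM DNA with or without ligand. Excitation 470 nm, emission 530 nm, read every 1 °C over 37–99 °C on a real-time PCR cycler. ΔTm = Tm(DNA+ligand) − Tm(DNA).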

Series [4] concerns the target dsDNA. Briefly: Binding affinity to 5'-biotin labeled duplex DNA (unknown origin) by surface plasmon resonance method. The format is nucleic-acid assay. Put shortly: (§3)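 SPR: 5'-biotin DNA diluted to 1 μM and captured (1000 RU) on a sensor chip, with a blank cell as reference. Running buffers: Py33 in 20 mM MES pH 5.8, 100 mM KCl, 0.05% Tween-20; Pu27 and duplex in 50 mM Tris-HCl pH 7.4, 100 mM KCl. Six ligand concentrations serially diluted from DMSO stock. Association 260 s, dissociation 300 s at 25 °C; NaOH regeneration; blank sensorgrams subtracted.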
(SPR reads the build-up and loss of mass on a sensor chip optically.)

Series [5] relates to A549. As to the kind of experiment: Antiproliferative activity against human A549 cells after 48 hrs by MTT assay. It is filed as functional, cell-based. To be noted: A549, 48 h. An outline of the steps:
(§4)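 Cells seeded at 5.0×10^3 per well, pre-incubated 12 h at 37 °C, 5% CO2, then exposed to compounds for 48 h; DMSO-only control. MTT (2.5 mg/mL) added for 4 h, formazan dissolved in DMSO, absorbance at 570 nm. Each dose tested in triplicate; IC50 from percentage survival relative to negative control.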

Series [6] relates to HeLa. As to the kind of experiment: Antiproliferative activity against human Hela cells after 48 hrs by MTT assay. The format is functional, cell-based. An outline of the steps: as §4
A general note: Tetrazolium assays rely on reduction of a dye to a coloured formazan, in cell work by metabolically active cells.

Series [7] can be described thus: Stabilization of 5'-FAM/3'-TAMRA labeled hairpin DNA F10T (unknown origin) assessed as change in melting temperature at 1 uM by FRET assay (reference value: 59.1 degreeC).
In series [8] the test system is U2OS. Briefly: Antiproliferative activity against human U2OS cells after 48 hrs by MTT assay. The format is functional, cell-based. Put shortly:
as §4

The target of series [9] is ssDNA. As to the kind of experiment: Binding affinity to 5'-biotin labeled single-stranded DNA Py33 (unknown origin) by surface plasmon resonance method. The format is nucleic-acid assay.
Series [10] addresses Quadruplex DNA. Briefly: Binding affinity to 5'-biotin labeled c-myc promoter G-quadruplex DNA Pu27 (unknown origin) by surface plasmon resonance method. The format is nucleic-acid assay. An outline of the steps:
as §3

Series [11] relates to Quadruplex DNA. Briefly: Stabilization of c-myc promoter G-quadruplex DNA Pu27 (unknown origin) in pH 7.4 Tris-HCl buffer by CD spectroscopy. It is filed as nucleic-acid assay. An outline of the steps: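 Pu27 at 1 µM in 10 mM Tris-HCl pH 7.4, with or without ligand. Annealed at 95 °C for 5 min, cooled to room temperature, stored at 4 °C overnight. CD spectra taken in a 4 mm cuvette over 230–350 nm, three scans averaged, smoothed and buffer-baseline corrected.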

For series [12], the system named is Huh-7. Briefly: Antiproliferative activity against human Huh-7 cells after 48 hrs by MTT assay. The format is functional, cell-based. The following applies: Huh-7, 48 h. An outline of the steps:
as §4

Series [13] concerns HCT-116. As to the kind of experiment: Antiproliferative activity against human HCT-116 cells after 48 hrs by MTT assay. The format is functional, cell-based. The following applies: HCT-116, 48 h. An outline of the steps: as §4
Series [14] can be described thus: Binding affinity to 5'-biotin labeled c-myc promoter i-motif DNA Py33 (unknown origin) by surface plasmon resonance method. Put shortly:
as §3

The subject of series [15] is A-375. Briefly: Antiproliferative activity against human A-375 cells after 48 hrs by MTT assay. The format is functional, cell-based. To be noted: A-375, 48 h. Put shortly: as §4
Series [16] deals with Quadruplex DNA. Briefly: Stabilization of 5'-FAM/3'-TAMRA labeled c-myc promoter G-quadruplex DNA FPu22T (unknown origin) assessed as change in melting temperature at 1 uM by FRET assay (reference value: 66.5 degreeC). It is filed as nucleic-acid assay. Put shortly:
as §2

Series [17] concerns SiHa. As to the kind of experiment: Antiproliferative activity against human SiHa cells after 48 hrs by MTT assay. It is filed as functional, cell-based. Put shortly:
as §4

The nature of series [18]: Stabilization of 5'-FAM/3'-TAMRA labeled c-myc promoter i-motif DNA FPy33T (unknown origin) assessed as change in melting temperature at 1 uM by FRET assay (reference value: 53.2 degreeC). An outline of the steps:
as §1

Series [19] can be described thus: Stabilization of c-myc promoter i-motif DNA Py33 (unknown origin) assessed as decrease in positive peak intensity at pH 5.5 measured at 288 nanometer by CD spectroscopy. An outline of the steps: (§5)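 Py33 at 1 µM in 1× BPES pH 5.5 (pH 6.8 random-coil reference), with or without ligand. Annealed at 95 °C for 5 min, cooled, kept at 4 °C overnight. CD spectra in a 4 mm cuvette over 230–350 nm, three scans averaged, buffer-corrected; peaks followed at 288 and 260 nm.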

Series [20] in a line: Stabilization of c-myc promoter i-motif DNA Py33 (unknown origin) assessed as decrease in negative peak intensity at pH 5.5 measured at 260 nanometer by CD spectroscopy. An outline of the steps: as §5
A short description of series [21]: Stabilization of c-myc promoter i-motif DNA Py33 (unknown origin) assessed as reduction in appearance of random coil confirmation at pH 5.5 by CD spectroscopy. An outline of the steps: as §5
Series [22] can be described thus: Drug uptake in human SiHa cells. The format is ADME, cell-based.

Calls of active or inactive are those of the source. The calls are words filed in the database; no cut-off is given here.

As a reminder, the ΔTm is the change in melting temperature against a reference sample. In general, Kd refers to a measure of binding affinity in units of concentration. Read a low Kd as a tighter complex. As a reminder, the IC50 is the concentration that inhibits the measured activity by half. A high value points to a need for much substance.

In the case of `Cc1ccc2nc3ccc(C)cc3c(NCCNCCNc3c4cc(C)ccc4nc4ccc(C)cc34)c2c1`, the ΔTm in series [1] is 16 °C; in [2] it was 2.5 °C; in series [3], 6.2 °C.
As for `Cc1ccc2nc3ccccc3c(NCCOCCOCCNc3c4ccccc4nc4ccc(C)cc34)c2c1`, the Kd stood at 33200 nM in series [4], 21600 nM in [9], 5100 nM in [10] and 13000 nM in series [14]. Also, the IC50 turned out to be 810 nM in [5]; 320 nM in series [6]; 2160 nM in series [8]; 2140 nM in [12]; 860 nM in series [13]; 1880 nM in [15]. Further, inhibition in [17] was half-maximal at 2770 nM (IC50). Further, the results for the ΔTm in series [7], in [16] and in series [18] were 3 °C, 14.3 °C and 0.1 °C, respectively. Also, in series [11], the result was Active.
Regarding `c1ccc2c(NCCCNCCNCCCNc3c4ccccc4nc4ccccc34)c3ccccc3nc2c1`, the results for the Kd in [4], in [10] and in series [14] were 6000 nM, 13800 nM and 3800 nM, respectively. Further, the IC50 in series [5] was 280 nM; in series [6], 270 nM; in [8], 380 nM; in series [12], 190 nM; in series [13], 690 nM; in series [15], 430 nM. The IC50 in series [17] was 2000 nM. The ΔTm is 9.8 °C in [7], 12.5 °C in series [16] and 11.8 °C in series [18]. For the same compound, the result in series [19], in series [20] and in series [21] was Active.
Consider `Cc1ccc2nc3ccc(C(=O)NCCCN(C)C)cc3c(NCCOCCOCCNc3c4cc(C)ccc4nc4ccc(C(=O)NCCCN(C)C)cc34)c2c1`, for which the Kd in [4] turned out to be 17400 nM; in [10] it was 3700 nM; in [14], 8500 nM. Further, the shift in melting temperature (ΔTm) in [7] worked out at 2.2 °C; in series [16] it was 8.3 °C; in series [18], 27.4 °C. The result in [19], in [20] and in series [21] was Active. Moreover, the Drug uptake result in [22] is given as “Not Active”.
As to `Cc1ccc2nc3ccc(C)cc3c(NCCN(C)C)c2c1`, in series [4], binding was put at a Kd of 13100 nM. Moreover, the ΔTm in series [7] came out at 4.1 °C; in [1], 10 °C; in series [2] it was 6.8 °C; in series [16], 6.2 °C; in series [3], 8.3 °C; in [18], 2.7 °C.
Regarding `COC(=O)c1ccc2nc3ccc(C)cc3c(NCCOCCOCCNc3c4cc(C)ccc4nc4ccc(C(=O)OC)cc34)c2c1`, the Kd in series [4] worked out at 12500 nM; in [9] it was 2900 nM; in [10], 1400 nM; in series [14], 10300 nM. In addition, the ΔTm was 2.5 °C in [7], 14.3 °C in series [16] and 1 °C in series [18]. Moreover, the result in [11] was Active.

The values are drawn from ChEMBL document CHEMBL4725346, “Syntheses and Evaluation of New Bisacridine Derivatives for Dual Binding of G-Quadruplex and i-Motif in Regulating Oncogene c-myc Expression” (J Med Chem, 2020).
